48 compounds from ChEMBL document CHEMBL5131565, “Structure-Guided Optimization of Small-Molecule Folate Uptake Inhibitors Targeting the Energy-Coupling Factor Transporters” (J Med Chem, 2022) can be followed below.

SMILES strings stand for the structures. Converted amounts (≈) assume the structure as drawn.

One data set concerns HepG2. Put plainly: Cytotoxicity against human HepG2 cells assessed as reduction in cell viability measured after 48 hrs by MTT assay. The data set is classed as toxicity, cell-based. (Formazan colour is commonly taken as a measure of viable cells.)
Data set [1] has as its target T1, Energy-coupling factor transporter transmembrane protein EcfT (Lactobacillus casei) (UniProt A0A510WMC0).
T1 sequence (whole entry): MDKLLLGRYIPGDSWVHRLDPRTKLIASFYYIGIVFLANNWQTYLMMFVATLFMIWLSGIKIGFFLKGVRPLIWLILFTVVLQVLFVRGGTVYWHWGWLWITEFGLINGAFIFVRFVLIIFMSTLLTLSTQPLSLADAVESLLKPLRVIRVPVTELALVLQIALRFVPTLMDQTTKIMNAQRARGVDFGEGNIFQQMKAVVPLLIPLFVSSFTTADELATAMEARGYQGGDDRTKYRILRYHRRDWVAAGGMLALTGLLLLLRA
Put plainly: Inhibition of Lactobacillus casei ECF-FolT assessed as inhibition of radiolabelled folic acid uptake at 50 uM pre-incubated for 10 mins followed tritium labeled folic acid addition measured after 30 mins by liquid scintillation analysis relative to control. The note with it: Lacticaseibacillus casei, time 40.0 min. Put shortly:
(§1)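 Whole-cell *L. casei* assay of ECF-FolT-mediated folate uptake. Compounds were first tested at 50 μM and reported as % inhibition. IC50 was determined for those giving more than 70% inhibition at 50 μM. Data come from two independent experiments, each run in duplicate.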

Data set [2] has as its target T2, Energy-coupling factor transporter transmembrane protein EcfT (Lactobacillus casei, UniProt A0A510WMC0).
T2 sequence (A0A510WMC0 whole entry): T1 sequence (whole entry)
Put plainly: Inhibition of Lactobacillus casei ECF-FolT assessed as inhibition of radiolabelled folic acid uptake pre-incubated for 10 mins followed tritium labeled folic acid addition measured after 30 mins by liquid scintillation analysis. Also on record: species or system Lacticaseibacillus casei. Put shortly: as §1

In data set [3] the test system is Enterococcus faecium. Put plainly: Antibacterial activity against Enterococcus faecium DSM-20477 measured after 24 hrs by CLSI protocol based microbroth dilution method. It counts as functional. A general note: Broth dilution looks for growth in wells or tubes with falling amounts of substance.
For data set [4], the system named is Enterococcus faecium. The data set can be described thus: Antibacterial activity against vancomycin-resistant Enterococcus faecium DSM-17050 measured after 24 hrs by CLSI protocol based microbroth dilution method. It counts as functional.
The test system of data set [5] is Streptococcus pneumoniae. Put plainly: Antibacterial activity against Streptococcus pneumoniae DSM-20566 measured after 24 hrs by CLSI protocol based microbroth dilution method. The data set is classed as functional.
Data set [6] concerns Streptococcus pneumoniae. Put plainly: Antibacterial activity against penicillin-resistant Streptococcus pneumoniae DSM-11865 measured after 24 hrs by CLSI protocol based microbroth dilution method. The data set is classed as functional.
In another data set the test system is Staphylococcus aureus. Put plainly: Antibacterial activity against Staphylococcus aureus Newman measured after 24 hrs by CLSI protocol based microbroth dilution method. It counts as functional.
Another data set concerns HEK293. The data set can be described thus: Cytotoxicity against HEK293 cells assessed as reduction in cell viability measured after 48 hrs by MTT assay. The data set is classed as toxicity, cell-based, Homo sapiens.
The test system of another data set is A549. Put plainly: Cytotoxicity against human A549 cells assessed as reduction in cell viability measured after 48 hrs by MTT assay. It counts as toxicity, cell-based.
Data set [7] in a line: Kinetic solubility of the compound. The data set is classed as physicochemical. Particulars: read-out: Kinetic_solubility.

As for `CCCCN(C(=O)Nc1c(-c2ccc(Oc3ccccc3)cc2)csc1C(=O)O)c1ccccc1`, the IC50 with HepG2 came to 57 µM; in data set [2], 3.9 µM; in the data set with HEK293 it was 25.5 µM; in the data set with A549, 49.3 µM. Moreover, the inhibition in [1] is 100%. For the same compound, the MIC in the data set on Enterococcus faecium [3] stood at 16 µM (≈ 7.79 µg/mL); against Enterococcus faecium [4], 8 µM (≈ 3.89 µg/mL); in the data set on Streptococcus pneumoniae [5] it was 4 µM (≈ 1.95 µg/mL); in the data set on Streptococcus pneumoniae [6], 16 µM (≈ 7.79 µg/mL); against Staphylococcus aureus, 16 µM (≈ 7.79 µg/mL). Further, the solubility kinetic in [7] was over 200 µM.

For the compound `CCCCCCNC(=O)Nc1c(C(=O)O)cccc1-c1ccc(Cl)c(Cl)c1`, in data set [1], the inhibition stood at 65.4%. With `CCCCCCNC(=O)Nc1cc(-c2ccc([N+](=O)[O-])cc2)sc1C(=O)O`, the inhibition in data set [1] was determined as 82.1%. In addition, the IC50 in data set [2] is 25.1 µM. With `CC(C)NC(=O)Nc1cc(-c2ccc(Cl)c(Cl)c2)sc1C(=O)O`, the inhibition in data set [1] came to 39.3%. Same read-out and setting: with `CCCCCCNC(=O)Nc1cc(-c2cccc(C(F)(F)F)c2)sc1C(=O)O` the figure was 52.3%.

On to `CN(C(=O)Nc1cc(-c2ccc(Cl)c(Cl)c2)sc1C(=O)O)c1ccccc1`, for which, in data set [1], the inhibition was found to be 71.5%. Moreover, the IC50 in data set [2] was 23 µM. The corresponding values for `CCN(Cc1ccccc1)C(=O)Nc1cc(-c2ccc(Cl)c(Cl)c2)sc1C(=O)O` are 89.4% and 11.4 µM. Turning to `Nc1c(-c2ccc(Cl)c(Cl)c2)csc1C(=O)O`, in data set [1], the inhibition was under 10%.

Consider `O=C(NCCc1ccccc1)Nc1cc(-c2ccc(Cl)c(Cl)c2)sc1C(=O)O`, for which the inhibition in data set [1] came to 91.7%. In addition, the IC50 in data set [2] worked out at 15.3 µM. As for `O=C(NCc1cccnc1)Nc1cc(-c2ccc(Cl)c(Cl)c2)sc1C(=O)O`, the inhibition in data set [1] was determined as 58%.

`CCN(Cc1ccccc1)C(=O)Nc1cc(-c2ccc(C#N)cc2)sc1C(=O)O`: in data set [1], the inhibition is 18.3%.

For the compound `CCN(C(=O)Nc1cc(-c2ccc(Cl)c(Cl)c2)sc1C(=O)O)c1ccccc1`, the inhibition in [1] worked out at 83.2%. Further, the IC50 in data set [2] amounted to 10.5 µM. On to `CCCCCCNC(=O)Nc1cc(-c2ccc(C(F)(F)F)cc2)sc1C(=O)O`, for which the inhibition in data set [1] was found to be 27.1%.

For `O=C(O)c1sc(-c2ccc(Cl)c(Cl)c2)cc1NC(=O)N(Cc1ccccc1)c1ccccc1`, the inhibition in [1] stood at 91.3%. For the same compound, the IC50 in [2] worked out at 2.94 µM. For `CCN(Cc1ccccc1)C(=O)Nc1cc(-c2ccc(C)cc2)sc1C(=O)O`, in data set [1], the inhibition came to 38.9%.

For `O=C(Nc1ccccc1)Nc1cc(-c2ccc(Cl)c(Cl)c2)sc1C(=O)O`, the inhibition in data set [1] turned out to be 86.8%. The 50% inhibitory concentration (IC50) in [2] was found to be 14.4 µM. With `NC(=O)Nc1cc(-c2ccc(Cl)c(Cl)c2)sc1C(=O)O`, the inhibition in [1] is 42.4%. On the same count and under the same terms, for `CCN(Cc1ccccc1)C(=O)Nc1cc(-c2ccc(Br)cc2)sc1C(=O)O` the value was 52.3%. `CN(Cc1ccccc1)C(=O)Nc1cc(-c2ccc(Cl)c(Cl)c2)sc1C(=O)O`: the inhibition in data set [1] came to 86.9%. Besides, the half-inhibitory concentration (IC50) in data set [2] amounted to 10 µM. As for `CCCCNC(=O)Nc1cc(-c2ccc(Cl)c(Cl)c2)sc1C(=O)O`, the inhibition in data set [1] was 61.9%. Regarding `O=C(O)c1sc(-c2ccc(Cl)c(Cl)c2)cc1NC(=O)N(Cc1ccccc1)Cc1ccccc1`, the inhibition in data set [1] worked out at 85.1%. Further, the IC50 in [2] came to 24 µM.

In the case of `O=C(NCc1ccccc1)Nc1cc(-c2ccc(Cl)c(Cl)c2)sc1C(=O)O`, the inhibition in [1] was found to be 71.1%. Further, the IC50 in data set [2] was found to be 17.8 µM. In the case of `CCCCN(C(=O)Nc1cc(-c2ccc(Cl)c(Cl)c2)sc1C(=O)O)c1ccccc1`, the IC50 in the data set on HepG2 is 95.6 µM; in [2], 2.35 µM; in the data set with HEK293, 52.5 µM; in the data set with A549 it was over 100 µM. Moreover, the inhibition in [1] came out at 99.6%. The MIC was 8 µM (≈ 3.71 µg/mL) in the data set with Enterococcus faecium [3]; 2 µM (≈ 0.927 µg/mL) with Enterococcus faecium [4]; 2 µM (≈ 0.927 µg/mL) with Streptococcus pneumoniae [5]; 0.5 µM (≈ 0.232 µg/mL) against Streptococcus pneumoniae [6]; 23 µM (≈ 10.7 µg/mL) in the data set with Staphylococcus aureus. In addition, in data set [7], the solubility kinetic came to 107 µM (≈ 49.4 µg/mL). For the compound `CCCCCCNC(=O)Nc1cc(-c2ccc(OC)cc2)sc1C(=O)O`, in data set [1], the inhibition was found to be 12.1%. Consider `CCCCCCNC(=O)Nc1cc(-c2cc(Cl)ccc2Cl)sc1C(=O)O`, for which, in data set [1], the inhibition was determined as 93.4%. Also, the IC50 in [2] was found to be 21.8 µM. The like results for `CCCCCCNC(=O)Nc1c(-c2ccc(Cl)c(Cl)c2)csc1C(=O)O` were, in that order, 90.6% and 6 µM. On to `O=C(NCc1ccncc1)Nc1cc(-c2ccc(Cl)c(Cl)c2)sc1C(=O)O`, for which the inhibition in [1] is 54%. For the compound `O=C(O)CCCNC(=O)Nc1cc(-c2ccc(Cl)c(Cl)c2)sc1C(=O)O`, the inhibition in data set [1] was 0.2%.

With `CCCCN(Cc1ccccc1)C(=O)Nc1cc(-c2ccc(Cl)c(Cl)c2)sc1C(=O)O`, the inhibition in [1] came to 42.5%.

Turning to `COc1ccc(CNC(=O)Nc2cc(-c3ccc(Cl)c(Cl)c3)sc2C(=O)O)cc1`, in data set [1], the inhibition came to 54.3%.

For `CCCCN(CCc1ccccc1)C(=O)Nc1cc(-c2ccc(Cl)c(Cl)c2)sc1C(=O)O`, the inhibition in data set [1] was 57.8%.

`CCCCCCNC(=O)Nc1cc(-c2ccccc2)sc1C(=O)O`: in data set [1], the inhibition amounted to 25.1%.

For the compound `CCCCCCNC(=O)Nc1cc(-c2cccc([N+](=O)[O-])c2)sc1C(=O)O`, the inhibition in data set [1] was found to be 65.3%. In addition, the half-maximal inhibitory concentration (IC50) in data set [2] came out at 43.3 µM.

With `CCCCCCNC(=O)Nc1cc(-c2ccc(Cl)cc2)sc1C(=O)O`, the inhibition in [1] was 27.2%. Same read-out and setting: with `O=C(NCc1ccccn1)Nc1cc(-c2ccc(Cl)c(Cl)c2)sc1C(=O)O` the figure was 59%. Same read-out and setting: with `CCCCCCNc1c(-c2ccc(Cl)c(Cl)c2)csc1C(=O)O` the figure was 95.2%. Still for that read-out and setting: for `CCCCCCNC(=O)Nc1cc(-c2ccc(Cl)cc2Cl)sc1C(=O)O` the value was 67.9%; for `CCN(Cc1ccccc1)C(=O)Nc1cc(-c2cc(Cl)cc(Cl)c2)sc1C(=O)O`, 22%; for `CCCCCCNC(=O)Nc1ccsc1C(=O)O`, under 10%.

In the case of `CCCCCCNC(=O)Nc1sc(-c2ccc(Cl)c(Cl)c2)cc1C(=O)O`, the inhibition in data set [1] worked out at 17.9%. For `CCN(Cc1ccccc1)C(=O)Nc1cc(-c2ccc(Oc3ccccc3)cc2)sc1C(=O)O`, the inhibition in data set [1] is 97%. Also, the IC50 in data set [2] stood at 10.1 µM. The like results for `CCCCN(C(=O)Nc1c(-c2cc(Cl)ccc2Cl)csc1C(=O)O)c1ccccc1` were, in that order, 73.4% and 17 µM. The like results for `CCCCCCNC(=O)Nc1scc(-c2ccc(Cl)c(Cl)c2)c1C(=O)O` were, in that order, 87.5% and 18.5 µM. The corresponding values for `CCCCCCNC(=O)Nc1cc(-c2ccc(Cl)c(Cl)c2)sc1C(=O)O` are 72.2% and 28.5 µM. Consider `CCCCCCNC(=O)Nc1cc(-c2cccc(Cl)c2)sc1C(=O)O`, for which the inhibition in [1] came out at 36.2%. The same measure, in the same setting: with `CCN(Cc1ccccc1)C(=O)Nc1cc(-c2ccc(OC(F)(F)F)cc2)sc1C(=O)O` the figure was 67.2%. On the same count and under the same terms, for `CCCCCCNC(=O)Nc1cc(-c2ccc(Cl)c(C(F)(F)F)c2)sc1C(=O)O` the value was 59%; for `CCCCC(=O)Nc1c(-c2ccc(Cl)c(Cl)c2)csc1C(=O)O`, 31.8%.

By IC50 is commonly meant the concentration that inhibits the measured activity by half. A word on the inhibition: it is the drop in the measured response relative to a control, in per cent. What is called MIC is the smallest concentration in the dilution series that meets the test's criterion for growth inhibition. A high value points to a need for much substance.
